Assay results: ChEMBL document CHEMBL4823270, “A first-in-class anticancer dual HDAC2/FAK inhibitors bearing hydroxamates/benzamides capped by pyridinyl-1,2,4-triazoles” (Eur J Med Chem, 2021)
The source made the active and inactive calls. The rule behind the calls is not given here.

Assays:
[1] = test system: HT-29; assay: Growth inhibition of human HT-29 cells at 10 uM incubated for 24 hrs by MTT assay relative to control; type: functional; settings: read-out: GI
Summary of the method: (§1)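 Cells seeded at 1 × 10^4 per well, cultured overnight, then exposed to 10 μM compound or DMSO (negative control) for 24 h. After a PBS wash, MTT (2 mg/ml) was added for 4 h at 37°C and formazan dissolved in DMSO. OD read at 570 nm. Growth inhibition = 1 − (OD treated/OD control); at least three independent experiments.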

[2] = test system: CAKI-1; assay: Induction of cell cycle arrest in human CAKI-1 cells assessed as accumulation at G2/M phase incubated for 24 hrs by propidium iodide based flow cytometry analysis (reference value: 5.5 %); type: functional
Summary of the method: (§2)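 Cells at 1 × 10^5/mL treated with 0.75 or 1.5 μM compound or DMSO (negative control) for 24 h, harvested and washed in PBS. Fixed by dropwise ice-cold 80% ethanol with vortexing, held overnight, washed twice, PI-stained 20 min in the dark. Phase distribution read by flow cytometry.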

[3] = test system: A498; assay: Induction of apoptosis in human A498 cells at 0.75 to 1.5 uM measured after 24 hrs by Annexin-V/propidium iodide staining based flow cytometry relative to control; type: functional; settings: dose 0.75-1.5 µM
Summary of the method: (§3)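 Cells in supplemented medium with 10% FBS at 37 °C, 5% CO2, exposed to 0.75 or 1.5 μM compound, or DMSO as negative control, for 24 h. Apoptosis assessed by annexin V/PI staining per kit instructions, then flow cytometry; apoptotic cell percentage quantified against control.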

[4] = test system: K562; assay: Growth inhibition of human K562 cells at 10 uM incubated for 24 hrs by MTT assay relative to control; type: functional; settings: read-out: GI; summary of the method: as §1
[5] = test system: CAKI-1; assay: Induction of cell cycle arrest in human CAKI-1 cells assessed as decrease in cell population at G1 phase at 1.5 uM incubated for 24 hrs by propidium iodide based flow cytometry analysis; type: functional; summary of the method: as §2
[6] = test system: A498; assay: Induction of apoptosis in human A498 cells assessed as activation of caspase-9 measured after 24 hrs by ELISA relative to control; type: functional
[7] = test system: CAKI-1; assay: Antiproliferative activity against human CAKI-1 cells assessed as cell growth inhibition incubated for 24 hrs by MTT assay; type: functional, cell-based; settings: CAKI-1, 24 h
[8] = molecular target: T1, Histone deacetylase 8 (Homo sapiens, UniProt Q9BY41); assay: Inhibition of human full-length recombinant C-terminal His-tagged HDAC8 expressed in baculovirus infected Sf9 insect cells preincubated for 5 mins followed by HDAC substrate addition and further incubated for 45 mins by fluorescence microplate reader assay
T1 sequence (Q9BY41 whole entry): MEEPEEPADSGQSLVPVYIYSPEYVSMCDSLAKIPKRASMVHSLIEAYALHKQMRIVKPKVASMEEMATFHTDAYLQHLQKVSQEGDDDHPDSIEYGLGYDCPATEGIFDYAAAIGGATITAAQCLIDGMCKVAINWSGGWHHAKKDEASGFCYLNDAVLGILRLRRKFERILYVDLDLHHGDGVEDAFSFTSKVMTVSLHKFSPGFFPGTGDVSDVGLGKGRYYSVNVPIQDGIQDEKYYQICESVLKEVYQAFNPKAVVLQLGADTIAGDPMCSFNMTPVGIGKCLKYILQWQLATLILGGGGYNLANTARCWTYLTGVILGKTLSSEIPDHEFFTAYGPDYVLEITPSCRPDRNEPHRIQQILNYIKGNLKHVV

[9] = test system: CAKI-1; assay: Induction of apoptosis in human CAKI-1 cells at 1.5 uM measured after 24 hrs by Annexin-V/propidium iodide staining based flow cytometry relative to control; type: functional; summary of the method: as §3
[10] = molecular target: Histone deacetylase 2 (Homo sapiens, UniProt Q92769); assay: Inhibition of HDAC2 in human A498 cells assessed as reduction in HDAC2 expression by Western blot analysis; type: cell-based
Histone deacetylase 2, sequence (Q92769 whole entry): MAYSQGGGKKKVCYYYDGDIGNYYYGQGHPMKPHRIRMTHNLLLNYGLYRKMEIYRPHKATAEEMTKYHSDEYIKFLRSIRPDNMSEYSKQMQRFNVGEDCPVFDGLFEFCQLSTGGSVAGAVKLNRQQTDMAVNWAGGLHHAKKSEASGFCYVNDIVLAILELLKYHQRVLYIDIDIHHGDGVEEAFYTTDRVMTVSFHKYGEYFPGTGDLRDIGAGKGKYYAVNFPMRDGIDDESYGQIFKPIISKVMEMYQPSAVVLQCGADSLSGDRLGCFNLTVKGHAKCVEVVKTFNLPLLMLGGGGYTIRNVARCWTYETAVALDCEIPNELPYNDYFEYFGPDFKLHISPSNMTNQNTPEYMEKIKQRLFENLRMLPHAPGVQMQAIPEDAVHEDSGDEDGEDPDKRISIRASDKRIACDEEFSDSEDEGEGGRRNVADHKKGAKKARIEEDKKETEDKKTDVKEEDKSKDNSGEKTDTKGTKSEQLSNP
Summary of the method: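 40 μg protein (Bradford) resolved by SDS-PAGE, transferred to PVDF, blocked 1 h in milk or BSA. Primary antibody overnight, HRP secondary 1 h, ECL detection; β-actin as loading control.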

[11] = molecular target: Histone deacetylase 3 (Homo sapiens, UniProt O15379); assay: Inhibition of human full-length recombinant HDAC3 preincubated for 5 mins followed by HDAC substrate addition and further incubated for 45 mins by fluorescence microplate reader assay
Histone deacetylase 3, sequence (O15379 whole entry): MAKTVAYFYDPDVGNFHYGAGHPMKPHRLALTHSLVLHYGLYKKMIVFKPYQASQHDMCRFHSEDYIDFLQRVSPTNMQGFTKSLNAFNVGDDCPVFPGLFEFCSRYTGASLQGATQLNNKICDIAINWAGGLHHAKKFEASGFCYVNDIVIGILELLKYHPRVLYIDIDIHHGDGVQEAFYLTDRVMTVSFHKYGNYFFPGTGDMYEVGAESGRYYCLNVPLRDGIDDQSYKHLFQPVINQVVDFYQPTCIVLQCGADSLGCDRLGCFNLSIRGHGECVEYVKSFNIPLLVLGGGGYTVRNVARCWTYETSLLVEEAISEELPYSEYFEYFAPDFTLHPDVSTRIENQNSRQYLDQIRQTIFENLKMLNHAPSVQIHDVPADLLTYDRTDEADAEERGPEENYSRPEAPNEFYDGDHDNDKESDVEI

Question: For Cn1c(SCCCCCC(=O)NO)nnc1-c1ccncc1, which inhibition of growth at 10 µM [1] is on record?
Answer: The inhibition of growth at 10 µM was 68.3%.

Question: And the Activity [2]?
Answer: The Activity was 35%.

Question: What about the Activity [3] of the same molecule?
Answer: The Activity was 50%.

Question: What about the inhibition of growth at 10 µM [4] of the same molecule?
Answer: Its inhibition of growth at 10 µM is 40.1%.

Question: What about the Activity [5] of the same molecule?
Answer: Its Activity is “Active”.

Question: What about the “fold change (FC)” value [6] of the same molecule?
Answer: Its value is 6.

Question: What about the IC50 [7] of the same molecule?
Answer: Its IC50 is 1.23 µM.

Question: And the IC50 [8]?
Answer: The IC50 was 7.1 µM.

Question: What about the Activity [9] of the same molecule?
Answer: Its Activity is 37%.

Question: And the inhibition [10]?
Answer: Its inhibition is “Active”.

Question: And the IC50 [11]?
Answer: Its IC50 is 3.41 µM.
